Screening results from PubChem.
NALP1 inh: inhibitors of NALP1 inflammasome in yeast; inhibition, % at 10 µM; AID 2071; S. cerevisiae NALP1/ASC/caspase-1 growth, X-gal OD620, 72 h; 0.61% of 280,000 active; in the data active = inhibition mostly above about 24%, no sharp cut-off; inactive = mostly below about 32%
Arr AP2 block: blocks beta-arrestin peptide binding to AP2 adaptin; FITC-arrestin peptide / GST-AP2 beads, flow cytometry; AP2 beta2 appendage carries R879A mutation; inhibition, % at 10 µM; 0.31% of 340,000 active; AID 504490;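 active = inhibition above a set limit, near 3 SD of compounds lacking own fluorescence, cut at about 54% in these data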
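System: GST-tagged AP2 beta2-adaptin appendage (R879A) on 4 µm glutathione beads / Reagent: FITC-arrestin peptide, 50 nM / Detection: HyperCyt-sampled flow cytometry, FL1 channel, ex 488/em 535 nm / Timing: 12 min plus 1 h, RT / Buffer or medium: PBS plus Tween 20 (0.05%) and BSA (0.1%)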
ALR inh: inhibitors of human sulfhydryl oxidase ALR; P55789; purified ALR, DTT oxidation, H2O2 HRP-luminol luminescence; inhibition, % (concentration not given with the values); 3.8% of 290,000 active; AID 485317;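 active = mean replicate inhibition above about 79%, with every replicate also reaching it, limit read from the data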
PolyA inhibitor: inhibitors of polyadenylation in S. cerevisiae; S. cerevisiae SKY197-pL101 polyadenylation reporter, beta-gal luminescence; efflux-impaired pdr1/pdr3 knockout yeast; score 100 = 6 SD above DMSO; 0.02% of 300,000 active; activity score, % at 12 µM; AID 1875;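 active = lowest replicate activity score at least 50, where 100 means six control SD above control mean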;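 also: yeast exposed to compound for 9 h at 30 °C; higher score means more reporter readthrough which indicates perturbed polyadenylation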
Pemphigus Ab inh: blocks pemphigus antibody binding to human desmoglein-3. P32926. binding (percent of control), % at 10 µM. DSG3-coupled beads, scFv-anti-DSG3-GFP binding, flow cytometry; active compounds read low. 0.48% of 310,000 active;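 active = binding more than 3 SD below its plate's average and above zero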;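 also: hits lower antibody fragment binding to DSG3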
NLRP3 yeast inh: inhibitors of NALP3 inflammasome in yeast; 0.39% of 330,000 active; inhibition, % at 10 µM; Yeast reconstituted NLRP3/ASC/caspase-1, beta-gal luminescence, 24 h;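 active = inhibition of 50% or more; inactive = inhibition below 50%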
A number is an active result; n = inactive; x = no result shown. The list is not random: actives were taken first. Their share in the collection is about 4.6%.

SMILES | NALP1 inh | Arr AP2 block | ALR inh | PolyA inhibitor | Pemphigus Ab inh | NLRP3 yeast inh
CC(C)COn1c(=S)[nH]c2ccccc2c1=O | n | n | 96.8 | n | n | n
Cc1nn(S(=O)(=O)c2ccccc2)c(C)c1S(=O)(=O)N1CCOCC1 | n | n | n | n | n | n
O=C(O)c1c(-c2ccccc2)oc2ccc(O)cc12 | n | n | n | n | n | n
N#C/C(=C\c1ccc(O)cc1)C(=O)N1CCCC1 | n | n | 80.7 | n | n | n
Cc1cccc(-c2noc(CCC(=O)N3CCN(c4cc(C)ccc4C)CC3)n2)c1 | x | n | x | x | n | x
Cc1cccc(N2CCN(C(=O)c3ccc4nc(-c5ccco5)c(-c5ccco5)nc4c3)CC2C)c1 (configuration not stated) | n | n | n | n | x | n
CCCn1nc(NS(=O)(=O)c2cccc3nonc23)c2cc3cc(C)ccc3nc21 | n | n | n | n | n | n
Cc1cc2c(cc1S(=O)(=O)N1CCN(c3cccc(C)c3C)CC1)OCCN2C | n | n | n | n | n | n
Nn1c(SCC(=O)Nc2ccc(N3CCOCC3)cc2)nnc1-c1ccccc1F | x | n | 99 | x | n | n
CC(=O)N1CCN(C(=S)NC(=O)C23CC4CC(CC(C4)C2)C3)CC1 | n | n | n | n | n | n
CCC(=O)Nc1ccc(-c2csc(NNC(C)=O)n2)cc1 | n | n | 99 | n | n | n
CSc1ncnc2c1ncn2CCCNCc1ccccn1 | x | x | x | x | n | x
COc1ccc(Nc2c3c(nc4ccccc24)CCC3)cc1 | n | n | 99 | n | n | n
CCC(=O)Nc1nc(C)c(-c2csc(Nc3cccc(C(=O)O)c3)n2)s1 | n | n | 87.5 | n | n | n
COc1ccc(/C=C/C(=O)c2cc3cccc(OC)c3oc2=O)cc1 | n | n | n | n | 100 | n
CC(=O)Nc1ccc(N2CCN(c3ccc(F)cc3)CC2)cc1 | n | n | x | n | n | n
O=C1CCCCN1CCC(=O)N1CCCC(Nc2ccccc2)C1 (configuration not stated) | n | n | n | n | x | n
Cc1ccc(NC2CCCN(C(=O)CN3C(=O)c4ccccc4C3=O)C2)cc1C (configuration not stated) | n | n | 92.6 | n | x | n
Cn1c(SCC(=O)Nc2cccc3ccccc23)nc(O)cc1=O | n | n | 98.5 | n | x | n
CCOc1ccc(NC(=O)c2cc(S(=O)(=O)N3CCCCC3)c[nH]2)cc1 | n | n | n | n | 80 | n
O=C(c1ccc(CS(=O)Cc2ccc(Cl)cc2)o1)N1CCN(c2ccccc2)CC1 (configuration not stated) | n | n | 93 | n | n | n
CC(=O)Nc1ccc2c(c1)C(C)(C)C(C)N2C (configuration not stated) | n | x | 99 | n | x | n
CSc1ccc(CCNC(=O)C2CCCN(S(=O)(=O)N3CCOCC3)C2)cc1 (configuration not stated) | n | n | n | n | 77 | n
Cc1ccc(N2C(=O)CS/C2=N\C(=S)Nc2ccccc2)cc1 | x | n | 90 | n | n | n
COc1ccc(C)cc1NC(=O)C1CCN(C(=O)c2ccc(C(C)(C)C)cc2)CC1 | n | n | n | n | n | n
SMILES | NALP1 inh | Arr AP2 block | ALR inh | PolyA inhibitor | Pemphigus Ab inh | NLRP3 yeast inh
CCC(CC)C(=O)Oc1c(C(=O)N(C)C)cccc1-c1ccccc1 | x | n | x | x | n | x
Cc1ccccc1NC(=O)c1cccnc1 | n | n | n | n | n | n
O=c1c(Cl)cc(Cl)nn1-c1ccccc1 | n | n | 98 | n | n | n
CCC(/C=C1\Sc2ccc(OC)cc2N1CC)=C\c1sc2ccc(OC)cc2[n+]1CCCS(=O)(=O)[O-] | n | n | 97 | n | n | n
CC(C)(C)CC(C)(C)NC(=O)CSCC(=O)Nc1ccc2ccccc2c1 | n | n | 99 | n | x | n
Cc1nc2c(C)cccc2cc1C(=O)N/N=C/c1ccc(O)cc1 | n | n | 99 | n | n | n
COc1ccccc1C(=O)NCC(=O)OCC(=O)N(CC(C)C)c1c(N)n(Cc2ccccc2)c(=O)[nH]c1=O | x | n | n | n | n | n
CCCN1C(=O)c2ccccc2NC1c1ccc(OC)cc1O (configuration not stated) | n | n | 88 | n | n | n
